Publication PMC4196715 (American journal of transplantation : official journal of …, 2014)
Where two headings read alike, the source gives them in different places.

Columns and labels:
[1] = Pharmacokinetics after i.p. administration; type: in vivo, mice; details: for AUC 0-infinity / Apparent volume of distribution / Disposition rate constant: i.p., AZD8055 10 mg/kg plasma, RAPA 1 mg/kg whole blood; for concentration at 8 h: 10 mg/kg; for half-life: plasma (AZD8055), whole blood (RAPA), ip
[2] = test system: splenic CD4+ and CD8+ T cells of heart graft recipients; type: in vivo, mouse; details: for CD4+ T cell IFNγ production enhanced by transplantation / CD8+ T cell IFNγ production enhanced by transplantation: splenocytes, day 10–11 post-transplant
[3] = ref Dr. A.D. McCormick, Astrazeneca, UK, personal communication; cited from earlier work
Renal function = type: in vivo, mouse; details: after 10 days of treatment
How it was run: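 B6 recipients of BALB/c heterotopic heart grafts were given test compound at 10 mg/kg twice daily i.p. (days 2–11) in PBS with 0.02% Tween 80 and 0.26% polyethylene glycol. Serum creatinine was measured after 10 days of treatment, n=4.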

[4] = test system: BALB/c to B6 cardiac allograft model; type: in vivo, mouse; details: for graft histology on days 10–11: H&E, no-IS grafts showed severe cellular rejection; for Foxp3 mRNA expression in allografts: PCR, RAPA being superior to AZD8055; for enhancement of graft-infiltrating Foxp3+ Treg: immunoperoxidase staining of allograft, vs no IS
[5] = mice, oral administration; cited from earlier work
[6] = test system: B6 CD3+ T cells (CD4+ and CD8+ T cell proliferation); experiment: T cell proliferation by CFSE dilution after anti-CD3/CD28 bead stimulation; type: cell-based, mouse
How it was run: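 B6 CD3+ T cells were isolated by negative selection and CFSE-labelled. 1×10^5 cells were stimulated with 2.5×10^4 CD3/CD28 Dynabeads for 5 days. Test compound (10 mM DMSO stock) was added at the start of culture, from 1.95 to 1000 nM. CFSE dilution was gated on CD4+ or CD8+ cells and expressed as percent suppression versus stimulated cells without inhibitor. n=3–4 experiments; means ± SD; t tests.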

[7] = oral dosing, Phase I; cited from earlier work
[8] = i.v. administration, B6 mice; cited from earlier work

## COc1ccc(-c2ccc3c(N4CCOC[C@@H]4C)nc(N4CCOC[C@@H]4C)nc3n2)cc1CO [AZD8055, (5-{2,4-Bis[(3S)-3-methylmorpholin-4-yl]pyrido[2,3-d]pyrimidin-7-yl}-2-methoxyphenyl) methanol]
[1]
  AUC 0-infinity: 26.2 µg/mL/h
  Apparent volume of distribution: 37 mL
  Disposition rate constant: 0.205 h⁻¹
[1]; mouse, in vivo
  concentration at 8 h: 200 nM
[1]; mouse
  half-life: 3.4 h
[1]; mouse, plasma, intraperitoneal
  concentration at 8 h: ≥ 200 nM
[2]; day 20 post-transplant, not sustained at day 80
  percentage of IFN-producing CD4+ and CD8+ T cells compared with animals given RAPA: higher
[2]
  CD4+ T cell IFNγ production enhanced by transplantation: reaching the same levels as in naïve mice
  CD8+ T cell IFNγ production enhanced by transplantation: inhibited completely
[3]
  fraction in plasma bound to plasma protein: approximately 95%
Renal function
  adverse effects on renal function: No adverse effects
Renal function; n=4
  serum creatinine levels: 0.2 mg/dL
[4]
  graft histology on days 10–11: comparatively mild mononuclear cell infiltrate
  Foxp3 mRNA expression in allografts: increased
  enhancement of graft-infiltrating Foxp3+ Treg: 7–10 fold
[5]
  half-life: approximately 2 h
[6]; CD4+ and CD8+ T cells, CD3/CD28 beads, 5 days
  concentrations at which AZD8055 surpassed the ability of RAPA to inhibit T cell proliferation: ≥ 200 nM
[6]; concentrations tested between 1.95 nM and 1000 nM
  concentration dependence of inhibition of T cell proliferation: dose-related inhibitory effect
[7]
  half-life in humans: approximately 2 h

## CO[C@H]1C[C@@H]2CC[C@@H](C)[C@@](O)(O2)C(=O)C(=O)N2CCCC[C@H]2C(=O)O[C@H]([C@H](C)C[C@@H]2CC[C@@H](O)[C@H](OC)C2)CC(=O)[C@H](C)/C=C(\C)[C@@H](O)[C@@H](OC)C(=O)[C@H](C)C[C@H](C)/C=C/C=C/C=C/1C [RAPA, rapamycin]
[1]
  AUC 0-infinity: 1.93 µg/mL/h
  Apparent volume of distribution: 74 mL
  Disposition rate constant: 0.141 h⁻¹
[1]; mouse
  half-life: 4.9 h
[1]; mouse, whole blood, intraperitoneal, 1 mg/kg
  concentration at 24 h: > 10 nM
[2]
  CD4+ T cell IFNγ production enhanced by transplantation: more effective inhibition
  CD8+ T cell IFNγ production enhanced by transplantation: inhibited completely
[4]; 10-day course, AZD8055 10 mg/kg twice daily i.p., RAPA 1 mg/kg/day i.p.
  recipients with long-term graft survival (>80 days): fifty
[4]
  graft histology on days 10–11: comparatively mild mononuclear cell infiltrate
  Foxp3 mRNA expression in allografts: increased
  enhancement of graft-infiltrating Foxp3+ Treg: 7–10 fold
[8]
  half-life: 6.4 h
